# Laboratory results from PubChem BioAssay AID1258 (University of Pittsburgh Molecular Library Screening Center, 2008).
# Screen size: about 1,100 compounds; about 150 (14%) were called active. Another 1% or so got no clear call; they are omitted. Not all results are given here. Unmarked numbers belong to inactive results.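 The calls were made as follows: active = inhibition above about 50% in both repeat tests (limit read from the data); inconclusive = one repeat under the set limit, the other over it; inactive = both repeats under the set limit.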
# Assay: Leishmania major promastigote growth inhibition, confirmation, 1 µM repeat of primary hits (AID 1258)
# Conditions: L. major promastigote growth, resazurin fluorescence, 48 h; at 1 µM; active compounds read high
# In short: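 Assay system: Leishmania major promastigote parasites. Amount: 5,000 promastigotes per well. Incubation: 44 h compound exposure plus 4 h dye step, both 28 °C. Evaluation: parasite viability inhibition versus plate controls. Benchmarks: DMSO high/low controls plus tamoxifen reference.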
row,SMILES,inhibition
1,Cc1ccc(Nc2nc(CSc3nnnn3-c3ccccc3)cc(=O)[nH]2)cc1,-2.73%
2,Cc1nn(CC2CC2)c(=O)n1N(C)c1ncc(C(F)(F)F)cc1Cl,-15.7%
3,CCCCn1c(=S)[nH]c2cc(S(=O)(=O)N3CCCCC3)ccc21,9.63%
4,O=C(NC(Cc1c[nH]c2ccccc12)C(=O)N/N=C/c1ccc(Br)cc1)c1cccs1 (stereo unspecified),-12.7%
5,O=C(Nc1ccc2ccccc2c1)Nc1ccc2snnc2c1,-30.1%
6,N#C/C=C\Oc1ccc(Cl)cc1N,-12.9%
7,CCOC(=O)C1=C(CC)Nc2ccccc2N=C1NC(=O)c1cccc(S(=O)(=O)N2CCCC2)c1,-9.84%
8,c1ccc(CC2CCN(c3nc4ccccc4n4cnnc34)CC2)cc1,-11.4%
9,CC(=O)NC1C(Oc2ccc(C)cc2)OC2COC(c3ccco3)OC2C1O (stereo unspecified),-11.1%
10,CCOC(=O)N1CCN(C(c2cccnc2)c2ccc3cccnc3c2O)CC1 (stereo unspecified),-7.1%
11,Cc1cc(/C=C(/C#N)C(=O)Nc2ccc(Cl)cc2)c(C)n1-c1cccnc1,-3.48%
12,c1ccc(Cc2cc[n+](Cc3ccccc3)cc2)cc1,-17.2%
13,O=C1N(Cc2ccc3c(c2)OCO3)c2ccccc2C1(O)c1c[nH]c2ccccc12 (stereo unspecified),0.0749%
14,CNC(=S)N/N=C/c1cn(Cc2ccc(C)cc2)c2ccccc12,-4.3%
15,CC(=O)NC1C(OCc2ccccc2)OC(COC(C)=O)C(OC(C)=O)C1OC(C)=O (stereo unspecified),-7.57%
16,O=C(/C=C/Sc1ncn[nH]1)c1ccc(Cl)cc1,29.4%
17,O=C(CCN1C(=O)c2ccccc2C1=O)Nc1cccc(F)c1,-12.6%
18,CC(C)Cc1nn2c(=O)cc(O)nc2s1,-1.83%
19,CN(C)c1ccc(/C=N\S(=O)(=O)c2ccccc2)cc1,-0.93%

row,SMILES,inhibition
1,C=CCNc1nnc(SCC(=O)N2CCCCC2)c2ccccc12,-6.19%
2,COC(=O)C1=C(C)N(c2ccc(C)cc2)/C(=C/c2ccc(O)cc2)C1=O,8.89%
3,Cc1ccc(CN(N=Nc2nonc2N)c2nonc2N)c(C)c1,-2.38%
4,O=C(c1cccnc1)N(c1cc2sc(=O)oc2c2ccccc12)S(=O)(=O)c1ccccc1,95.1% (active)
5,CN(C)Cc1ccccc1C1(O)c2ccccc2CSc2ccccc21 (stereo unspecified),-1.45%
6,Clc1ccc(C2=CSC3=Nc4cccc5cccc(c45)N23)cc1,-13.5%
7,Cc1nc(N2CCOCC2)c2c(C)c(C(=O)Nc3ccc(C(F)(F)F)cc3)sc2n1,15.1%
8,Fc1cc(F)c2nc(Nc3nc4c(F)cccc4s3)sc2c1,-9.65%
9,c1ccc(-c2cc(-c3nnc4sc(-c5ccccn5)nn34)[nH]n2)cc1,50.6% (active)
10,CCc1nc(C)cn1S(=O)(=O)c1cc(OC)c(C)cc1C,0.254%
11,CCc1ccc(-c2nn(-c3ccccc3)cc2CSC(=N)N)cc1,46.8%
12,Cc1cccc(-n2c(C)cc(/C=N/NC(N)=S)c2C)c1,15.8%
13,Cc1cccc(-n2c(N)cc(=O)nc2SC(C)C(=O)NC2CCCCC2)c1 (stereo unspecified),29.9%
14,N#Cc1ccc(-c2nc3cc(C#N)c(C#N)cc3nc2-c2ccccc2)cc1C#N,-5.54%
15,CS(=O)(=O)Nc1cccc(C2=NN(S(=O)(=O)c3ccccc3)C(c3cccs3)C2)c1 (stereo unspecified),-8.88%
16,Cc1nn(-c2ccccc2)c2sc(C(=O)N(Cc3ccco3)C(C)C(=O)NC(C)(C)C)cc12 (stereo unspecified),-6.73%
17,COCCN(CCOC)S(=O)(=O)c1ccc(C(=O)Nc2nc3c(s2)CCc2ccccc2-3)cc1,-8.24%
18,COc1ccc2[nH]c(C)c(CCN(Cc3cccs3)C(=S)Nc3ccccc3OC)c2c1,28.7%
19,CCOC(=O)c1c(C2CC2)csc1NC(=O)CSCc1c(C)noc1C,-3.56%

row,SMILES,inhibition
1,CC1(C)CC(=O)c2c(n(S(=O)(=O)c3ccccc3)c3ccc(NS(=O)(=O)c4ccccc4)cc23)C1,-25.3%
2,c1ccc(C2CCC(N3CCC(N4CCCCC4)CC3)CC2)cc1 (stereo unspecified),59.2% (active)
3,N#Cc1ccccc1-n1c(N)c(C(=O)N2CCCC2)sc1=S,-0.236%
4,Cc1c(Br)cc(C(=O)N2CCCCCC2)c(C)c1C,-3.85%
5,O=C(c1ccc(-c2ccccc2)cc1)C1CCCN(C(=O)c2cncs2)C1 (stereo unspecified),-12.9%
6,Cc1nc([N+](=O)[O-])nn1C12CC3CC(CC(Br)(C3)C1)C2,38.5%
7,COc1ccc(-c2cc(C(F)(F)F)nc(S(C)(=O)=O)n2)cc1OC,36.4%
8,Nc1cccc(-c2cc(-c3ccccc3)nc(-c3cccc(N)c3)n2)c1,-6.75%
9,COc1ccc2c(c1)C=CC1(O2)N(CCO)c2ccccc2C1(C)C (stereo unspecified),-3.93%
10,Cn1c(-c2sc3cc(C(F)(F)F)cnc3c2-c2ccccc2)n[nH]c1=S,-17.6%
11,N#Cc1ccc(N2Cc3ccccc3/C2=N/C(=O)Nc2ccc(Cl)cc2)cc1,14%
12,CCOC(=O)/C(N=Nc1cc(C(=O)O)cc(C(=O)O)c1)=C(\O)CCl,-4.13%
13,Clc1ccc(-n2nnnc2-c2cnc(-c3ccccn3)nc2-c2cccs2)cc1,-17.1%
14,COc1ccc(COC(=O)c2n[nH]c3ccccc23)cc1F,-13%
15,CN(C)c1ccc(/C=C2\NC(=S)N(Cc3ccccc3)C2=O)cc1,-11.8%
16,CC12CCC(C(=O)N(NC(=O)c3ccccc3O)C1=O)C2(C)C (stereo unspecified),-15.5%
17,c1ccc2cc(OCCN3CCCC3)ccc2c1,12.5%
18,Cc1nnc(-c2ccc(Oc3ccc(C)c(C)c3)c([N+](=O)[O-])c2)o1,-11.1%
